Reference: the EternaBench riboswitch data

Tested on: MS2 coat protein
Assay: apparent Kd, MS2 coat protein; higher = weaker binding; RNA-MaP array; FMN 200 µM where present
In short: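 Apparent Kd: the median of filtered binding-curve fits from single clusters. Designs were transcribed on Illumina sequencing-chip clusters by stalled E. coli RNA polymerase and titrated with SNAP-549-labelled MS2 coat protein from 0.7 or 1.5 nM, doubling to 3 µM, in 100 mM Tris-HCl pH 7.5, 80 mM KCl, 4 mM MgCl2, BSA, DTT, yeast tRNA and Tween-20. Each series ran without and then with constant ligand, and green signal was normalised to red-channel RNA signal and control-cluster median Fmax.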

[1] = designed as: OFF switch for flavin mononucleotide, no ligand
[2] = ligand present: flavin mononucleotide, designed as: OFF switch for flavin mononucleotide
[3] = designed as: ON switch for flavin mononucleotide, no ligand
[4] = ligand present: flavin mononucleotide, designed as: ON switch for flavin mononucleotide

| Sequence | apparent Kd [1] [nM] | apparent Kd [2] [nM] | apparent Kd [3] [nM] | apparent Kd [4] [nM] |
| --- | --- | --- | --- | --- |
| GAGAUGUGAGGAUAUCUAGACCAUGGAAAAGCCACGGUCCGAGAGAAGGCACAUGAGGAUCACCCAUGUGAUGA | 45.9 | 171 | – | – |
| UUGCAGUCGUCAGGAUAUAGUAUUACGGCCUUUCAUUUCUUCAUACAUGAGGAUCACCCAUGUCGCUAGAAGGGCUUAUCGCUU | 14.8 | 13.2 | – | – |
| AAAAAGGCAGGAUAUACAUGAGGAUCACCCAUGUAGUUGACAAAAAAGAGUCAACAGUGUAGAAGGGCCAAAAA | 19.3 | 24.6 | – | – |
| AACUGUCUAAAGGAUAUGCUGGAUUAAUAUCUGGCAGAAGGUUGGACAUGAGGAUCACCCAUGUAAAUACUACC | 21.6 | 70.1 | – | – |
| CACCGUUACAGAGGAUAUCUUACAUGAGGAUCACCCAUGUAAUAAAUGAGAAUUUCGGAUGUAUGAGAGAAGGCUGGAAUCGGC | 23.2 | 22 | – | – |
| AUUAAUUAAUUAAUACAUGAGGAUCACCCAUGUAAUAAGAUCUAGGAUAUCAGCUCGUUUAGAGCUGAGAAGGAGAUCACAUGU | – | – | 42.6 | 37.2 |
| GUUACACAUGAGGAUCACCCAUGUAAGGAUAUGCUGCGGUCGCGCUGACGUGACUGCAGCAGAAGGUACAAUUG | 84.7 | 88.6 | – | – |
| AAUGAAACUUAGAAGGCCUACAUGAGGAUCACCCAUGUGGCUUUAAGUGUAGGAGGAUAUGAGGAUGCGGGUAGGAACCCACGC | 6.37 | 14.8 | – | – |
| UUAAAUCAUGUAGGAUAUGCAUGGCGAAGCUACGCAGAAGGACAUGAGGAUCACCCAUGUUCGAGCGUCUGAGUACAGAUGCAA | 19.1 | 59.8 | – | – |
| AGUCGGAGCAGAGGAUAUUACAUGAGGAUCACCCAUGUAAAUGGAAUAAGCUGGAAACAGCAAUGUAAGAAGGCUGCUCCGACA | 67.4 | 540 | – | – |
| CCGUUGGGCUAGAAGGCUCCGGGAGAGCCGCGGAGAGGAUAUAGCACAUGAGGAUCACCCAUGUGGUAUGACCUUAUGUAAUCA | 33.7 | 62.9 | – | – |
| GCAUAUCAGGGAGGAUAUGACAUGAGGAUCACCCAUGUAAUUAUGGCUCUGUCAGAAGGCCCAUCGUCAGUAUAGUGACGAGAC | 375 | 137 | – | – |
| GGUCCACAUGAGGAUCACCCAUGUUAGGAUAUCUCCCGCCUCCUCACUAGAGGCGGACAGAGAAGGAACAUCAA | 26 | 78 | – | – |
| GGCUCAGUGACAUGAGGAUCACCCAUGUGGCUCAUUCAACGCAGAAGGCACAAGGGAACACCUCGUGAGGAUAUGCAAGUAGAC | – | – | 367 | 36.7 |
| GUUCAGUCAGGAUAUUUGUAACGCUCGGUAUCGAGUGGUAAGAAGAAGGGACAUGAGGAUCACCCAUGUCAGUA | 20.1 | 17.6 | – | – |
| UUGCGGUAGGAGAAGGACAGAGGCGGAAACACAAACAUGAGGAUCACCCAUGUAGGAUAUCCUACCUAACGCGGAUACCUCCAG | 14 | 39.6 | – | – |
| AUCAGCUCGUCAGGAUAUACGUCACUGCGUCAGCAGUGAGGUAAGAUCACAUGAGGAUCACCCAUGUAGAAGGGACGAGCUGAU | 6.09 | 13.2 | – | – |
| GGCUCCGCUCGAGGAUAUAGCUGCAUGUAGUGUCCUGAGGCACAUGAGGAUCACCCAUGUGUAGGCUAGAAGGCGACGGACACU | 8.81 | 26.2 | – | – |
| AACGUGUAAGGAUAUGCUGCUCGUCACAAAAGUGAUGAGUAGCAGAAGGUACAUGAGGAUCACCCAUGUAAAGA | 35.4 | 73.8 | – | – |
| GGGCGUUGGGAGAAGGUACAUUAAAUUAGUUUAACAUGAGGAUCACCCAUGUAAGGAUAUCCCAUCGUGUAAUAUUAUACAGCC | 11 | 13.8 | – | – |
| GGCAGACAUGAGGAUCACCCAUGUCAGGAUAUUAGGCGAUCGUCGAUAGACGAUAGCCUGAGAAGGGACAUGCC | 23.8 | 54.1 | – | – |
| CAAAAUUGUGCAGGAUAUGCAGUUUGAUGGGCCUGUGGGAGAACAUGAGGAUCACCCAUGUGCUUGCAGAAGGGCACAAGCGAA | 103 | 419 | – | – |
| ACUAGAUGAGGAUAUGCAUAUUUUCGUGUUCUUCUAGGUUAACAUGAGGAUCACCCAUGUAGAAGGCGUCUAUC | 22.2 | 39.7 | – | – |
| CAGUAUAACGAAGGAUAUGGAUACAUGAGGAUCACCCAUGUAUUUUUUGUGAUUUUAAAAUUGAUCCAGAAGGUCGUAUAACUG | 31.1 | 29.2 | – | – |
| AUAUUUGUGUAGAAGGUACGUGAUUAGUCAUAGUAAGGAUAUACUGACAUGAGGAUCACCCAUGUAUAAAUAGUUAAAUGUUCU | – | – | 14.4 | 8.52 |
| GAUUCGGGAGGAUAUACAUGAGGAUCACCCAUGUGUUUUUUGUGUGUUAUGUUAUCAUGUAGAAGGUUUGGGUC | 286 | 260 | – | – |
| AGAUGACAAAGUCAUCUCGCGCUGACAUGAGGAUCACCCAUGUAGGAUAUAUUACUCAAAGAGUAAUAGAAGGACAUGUGUCUU | 29.9 | 72.2 | – | – |
| UUCAGACAUGAGGAUCACCCAUGUGAGGAUAUGAUGCGAUCGUCGAAAGACGAUAGCAUCAGAAGGCACAAAUG | 103 | 156 | – | – |

| Sequence | apparent Kd [1] [nM] | apparent Kd [2] [nM] | apparent Kd [3] [nM] | apparent Kd [4] [nM] |
| --- | --- | --- | --- | --- |
| AAUUGACACGUAGGAUAUCGCUCUUAUUUAACACGAGAAGGACGUACAUGAGGAUCACCCAUGUUAAAUGGUGUAGAUUAGUUG | 153 | 481 | – | – |
| AGCGGCGCGGGCCACCGCAGAACCAGAAGGACAUGAGGAUCACCCAUGUAACAGAACAGGGCGGUGUAGGAUAUGGCAGGCUCG | 25.1 | 46.2 | – | – |
| GCUGGCAUGCAAGGAUAUCCUUCCGAGUAGGAAGGAGAAGGUGCUUGUGGGACAUGAGGAUCACCCAUGUAUGUUGGCCACGAC | – | – | 134 | 79.2 |
| AUCAGCUCGUCAGGAUAUACGUCACUGCGUCAGCAGUGUGCUAAGAUCACAUGAGGAUCACCCAUGUAGAAGGGACGAGCUGAU | 5.83 | 22.1 | – | – |
| CCGAUGUUAGGAUAUACUGCCCGUGGGAUAAACGCCGGGUAGUAGAAGGAACAUGAGGAUCACCCAUGUGACAC | 39.6 | 220 | – | – |
| AAUUGCCUAGGAUAUACUUGGGCCCGCUCAUACUCCAAUGGACAUGAGGAUCACCCAUGUAGAAGGAGGACCCA | 17.2 | 39.4 | – | – |
| UUUUUGUGAGGAUAUCAGUAGUAAAAAAAUAAAAUUACUACUGAGAAGGCACAUGAGGAUCACCCAUGUUCCUU | 14.3 | 33.5 | – | – |
| AUCAGCUCCUCAGGAUAUACAUCACUGCUUCGGCAGUGUAUUAAGAUCACAUGAGGAUCACCCAUGUAGAAGGGAGGAGCUGAU | 29.5 | 336 | – | – |
| UCAUGCAUAGCGAUAUGAUCGAGAGAUCAUGUCGCUAAAUUUAGAAGGACAUGAGGAUCACCCAUGUAGGAUAUGGGAGCAUGG | – | – | 292 | 31.9 |
| GUAGCAUACCGAGGAUAUUCAUAUAAUAAAUAAACAUGAGGAUCACCCAUGUGGCGAAAGCCAAGGGAGAAGGCGGAAUGCUAC | – | – | 315 | 26.4 |
| CAAACCAGAGGAUAUGCGCAUAGAUCAGACUUUGUUUCUGAACAUGAGGAUCACCCAUGUAGAAGGCUGUAAAC | 25.5 | 24.4 | – | – |
| GCUGCGCGAGGAUAUGCGGUUCGCGCUGUGGCCCGUGGCGGACAUGAGGAUCACCCAUGUAGAAGGCGUGCGGG | 13 | 15.1 | – | – |
| UGUAUUAACGGAGGAUAUCGAUAUCAAACAUGAGGAUCACCCAUGUUGAGGAUCACCCAUGUCCAUGAGAAGGCCGGCGUACUU | – | – | 36.2 | 29.4 |
| GGGUACAUCGGAGGAUAUCAUGUAAAUACAUGAGGAUCACCCAUGUCGAUGGAGACAUCGGAGAUUGAGAAGGCCUAUGUACCG | – | – | 194 | 9.34 |
| CCGCAUGCUGUCAGGAUAUCGUAGAUAAUAAUAUGCGAGAAGGGACAUGAGGAUCACCCAUGUAAGAGGCGGCC | 28.9 | 37.7 | – | – |
| CCUCCACAUGAGGAUCACCCAUGUCAGGAUAUCGUGUGUUUUUUUUCGGUCUUUCGUGCGAGAAGGGACGUCUG | 27.4 | 29.9 | – | – |
| GUCAGAUCGUGAGGAUAUACAACACUGCUUCGGCAGUGUAUUAAGAUCACAUGAGGAUCACCCAUGUAGAAGGCACGAGCUGAU | 13.3 | 236 | – | – |
| UUUAUAUUCAGAGGAUAUUAAAGUAGUAUAAUAUAAGAAGGCUGUUUGUUUUGUAAAUUUAUUCUACAUGAGGAUCACCCAUGU | – | – | 19.5 | 15.7 |
| UUUGCAACAUGAGGAUCACCCAUGUAGGAUAUCGCUAUUGUAAUCAUGAAACAUGAUUACAAUAGCGAGAAGGACAUAUGCUUU | 20.1 | 18.3 | – | – |
| AUAUCCGAAGCAGGAUAUCGGCAAGGUGUCGAGGUAGAGCGUACUCACAUGAGGAUCACCCAUGUCGAGAAGGGCUACAGGAUG | 16.8 | 72.4 | – | – |
| UGUUGUAUUACAGGAUAUCUAGUAUUGUUAUUUAGAGAAGGGUAUUCACAUGAGGAUCACCCAUGUAUAUACGAGGAAGUUGUG | – | – | 38.4 | 41.4 |
| UAGAAUCGAGGAUAUACAUGAGGAUCACCCAUGUGUGGCCAUACGGUGUGGUCGUCAGGUAGAAGGCGAUUAUA | 34.4 | 14.6 | – | – |
| GGUGCUAUGUAGAAGGCAGAUCUGAUUCAGAUCUGAGGAUAUACAUGAGGAUCACCCAUGUUAUGCACCAGCACGAGAGUGCAU | 13.5 | 35.1 | – | – |
| UGACCCAUGACAUGAGAUGACAUGAGGAUCACCCAUGUUUACAAGGAUAUGUUGAUGAAACAUCAACAGAAGGUGUAAUGGGAU | 53.7 | 385 | – | – |
| GCUGCUUAUGAGAAGGCGAUCAUGAAACAUGAUCGAGGAUAUCAUGUAAACAUGAGGAUCACCCAUGUAUGGGUAUUAUGCAGC | – | – | 374 | 37.6 |
| GGAAGCACGACGGAGCUAAGGUAGAAGGAUAUCCACGGCUAUAUCCACAUGAGGAUCACCCAUGUGGAGAAGGUCUAUCUUAAG | 5.51 | 8.8 | – | – |
| AUAUACUUUCGAGGAUAUCGGUGAUAAAUUUUACGAGAAGGCGAUAAAAGAUAUAAUCUUAUAGACAUGAGGAUCACCCAUGUA | – | – | 30.3 | 28 |
